Measured values: ChEMBL document CHEMBL3259773, “Indirubin core structure of glycogen synthase kinase-3 inhibitors as novel chemotype for intervention with 5-lipoxygenase” (J Med Chem, 2014)
Active and inactive are the calls of the source. The calls are words filed in the database; no cut-off is given here.

Tests used:
[1] = target: T1, Polyunsaturated fatty acid 5-lipoxygenase (Homo sapiens) (UniProt P09917); assay: Inhibition of human recombinant 5-LO assessed as product formation at 3 uM by cell-free assay relative to control; values are per cent of control
T1 sequence (whole entry): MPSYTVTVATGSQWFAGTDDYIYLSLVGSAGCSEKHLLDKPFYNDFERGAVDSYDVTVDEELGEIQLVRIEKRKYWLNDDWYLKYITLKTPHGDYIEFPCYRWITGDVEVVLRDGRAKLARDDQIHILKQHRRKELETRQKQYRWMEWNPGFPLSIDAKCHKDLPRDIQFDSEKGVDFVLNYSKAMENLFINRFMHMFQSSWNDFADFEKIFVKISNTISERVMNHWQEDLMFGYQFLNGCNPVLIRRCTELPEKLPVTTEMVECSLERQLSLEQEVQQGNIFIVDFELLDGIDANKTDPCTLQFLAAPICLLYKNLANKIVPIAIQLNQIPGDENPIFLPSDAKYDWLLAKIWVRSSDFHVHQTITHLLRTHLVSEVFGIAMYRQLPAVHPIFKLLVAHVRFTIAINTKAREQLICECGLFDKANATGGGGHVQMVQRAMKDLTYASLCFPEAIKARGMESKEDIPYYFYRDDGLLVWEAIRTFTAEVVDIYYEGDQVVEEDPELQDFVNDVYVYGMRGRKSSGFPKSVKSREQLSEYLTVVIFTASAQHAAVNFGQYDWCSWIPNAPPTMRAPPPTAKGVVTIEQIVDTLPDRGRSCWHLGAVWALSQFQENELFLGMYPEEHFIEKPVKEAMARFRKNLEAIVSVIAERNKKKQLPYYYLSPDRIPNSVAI

[2] = target: T1, Polyunsaturated fatty acid 5-lipoxygenase (Homo sapiens); assay: Inhibition of 5-LO in human neutrophils assessed as product formation at 3 uM by cell-intact assay relative to control in presence of 2.5 uM A23187 ionophore; values are per cent of control
SH-SY5Y = assay: Anticancer activity against human SH-SY5Y cells assessed as reduction in cell viability; format: functional, cell-based
[3] = target: T2, Polyunsaturated fatty acid 5-lipoxygenase (Homo sapiens, UniProt P09917); assay: Inhibition of human recombinant 5-LO assessed as product formation by cell-free assay relative to control
T2 sequence (P09917 whole entry): T1 sequence (whole entry)
Outline: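 Partially purified human recombinant 5-LO (ATP-agarose eluate, 0.5–2 μg) in PBS-EDTA with 1 mM ATP. Preincubated with vehicle or compound 10 min at 4 °C, prewarmed 30 s at 37 °C, then started with 2 mM CaCl2 and 20 μM AA. Products analysed by HPLC. Means ± SE, n = 3 or 4; IC50 by sigmoidal variable-slope fit.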

[4] = target: T2, Polyunsaturated fatty acid 5-lipoxygenase; assay: Inhibition of 5-LO in human neutrophils assessed as product formation by cell-intact assay relative to control in presence of 2.5 uM A23187 ionophore
Outline: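 Intact human neutrophils, 5 × 10^6 cells/mL, stimulated with 2.5 μM A23187. 5-LO products analysed by HPLC or UPLC–MS/MS and expressed relative to DMSO vehicle control. Means ± SE, n = 3 or 4; IC50 from sigmoidal variable-slope fit.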

[5] = target: T2, Polyunsaturated fatty acid 5-lipoxygenase; assay: Inhibition of 5-LO in human neutrophils assessed as product formation by cell-intact assay relative to control in presence of 20 uM A23187/AA ionophore
Outline: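 Intact human neutrophils, 5 × 10^6 cells/mL, stimulated with 2.5 μM A23187 plus 20 μM exogenous AA. 5-LO products quantified by HPLC or UPLC–MS/MS relative to vehicle control. IC50 from sigmoidal variable-slope fit, means ± SE, n = 3.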

[6] = target: T3, Prostaglandin G/H synthase 1 (Ovis aries) (UniProt P05979); assay: Inhibition of ovine COX1 using arachidonic acid at 10 uM after 5 mins by HPLC analysis
T3 sequence (whole entry): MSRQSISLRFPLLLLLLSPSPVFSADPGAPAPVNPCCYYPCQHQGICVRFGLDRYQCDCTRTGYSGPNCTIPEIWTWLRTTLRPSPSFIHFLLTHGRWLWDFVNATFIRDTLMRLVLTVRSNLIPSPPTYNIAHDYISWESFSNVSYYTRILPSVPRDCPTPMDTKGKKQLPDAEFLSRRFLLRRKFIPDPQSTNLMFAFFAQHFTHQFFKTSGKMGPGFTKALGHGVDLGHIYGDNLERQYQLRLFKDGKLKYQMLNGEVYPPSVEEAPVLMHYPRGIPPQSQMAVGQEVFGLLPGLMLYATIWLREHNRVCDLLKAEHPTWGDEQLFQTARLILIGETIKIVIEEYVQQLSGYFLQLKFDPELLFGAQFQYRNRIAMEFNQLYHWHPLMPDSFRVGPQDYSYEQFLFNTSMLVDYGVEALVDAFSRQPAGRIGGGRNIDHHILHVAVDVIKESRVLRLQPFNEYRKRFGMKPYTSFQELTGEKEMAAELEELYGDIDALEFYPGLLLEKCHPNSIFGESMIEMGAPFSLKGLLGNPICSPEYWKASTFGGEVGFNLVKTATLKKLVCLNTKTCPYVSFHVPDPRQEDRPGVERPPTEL
Outline: (§1)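 Enzyme (ovine COX-1) or A549 microsomal preparation (human mPGES-1) given compound or reference inhibitor 10 min before reaction start. Activity expressed as % of 0.1% DMSO vehicle control, read-outs 12-HHT (COX-1) and PGE2 (mPGES-1). Means ± SE, n = 3.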

[7] = target: T4, Prostaglandin E synthase (Homo sapiens) (UniProt O14684); assay: Inhibition of human mPGES1 from human A549 cells assessed as PGE2 at 10 uM after 15 mins by HPLC; format: cell-based
T4 sequence (whole entry): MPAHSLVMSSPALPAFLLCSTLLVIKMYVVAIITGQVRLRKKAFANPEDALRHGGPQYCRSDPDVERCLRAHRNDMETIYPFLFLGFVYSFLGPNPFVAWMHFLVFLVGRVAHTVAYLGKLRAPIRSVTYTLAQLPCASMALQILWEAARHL
Outline: as §1

[8] = target: T1, Polyunsaturated fatty acid 5-lipoxygenase (Homo sapiens); assay: Binding affinity to human recombinant 5-LO ATP-bindng site using ATP-agaarose column in S40 fraction of Escherichia coli
Outline: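 E. coli S40 fraction (40,000 × g supernatant) bound to ATP-agarose for 10 min at 4 °C. Pellets washed 3× with PBS-1 mM EDTA, then exposed to vehicle (0.1% DMSO) or compound for 30 min at 4 °C. Eluates and pellet-bound 5-LO resolved by SDS-PAGE and Western blot. Representative of three experiments.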

[9] = Inhibition of pig brain GSK3 using YRRAAVPPSPSLSRHSSPHQSpEDEEE substrate by cell-free assay; design: species or system Sus scrofa

Row | Compound | residual activity [1] | residual activity [2] | also measured
1 | O=C1Nc2c(Br)cccc2/C1=C1/Nc2cc(C(=O)O)ccc2/C1=N\O | 77.1% | 123% | –
2 | COc1ccc2c(c1)c(CC(=O)O)c(C)n2C(=O)c1ccc(Cl)cc1 | – | – | inhibition [6]: Active
3 | COC(=O)c1ccc2c(c1)C(=N\O)/C(=C1/C(=O)Nc3c(Br)cccc31)N2 | 72.8% | 99.1% | –
4 | CC(C)c1ccc2c(c1)c(SC(C)(C)C)c(CC(C)(C)C(=O)O)n2Cc1ccc(Cl)cc1 | – | – | inhibition [7]: Active
5 | O=C1Nc2c(F)cccc2/C1=C1/Nc2ccccc2/C1=N\O | 58.1% | 50.4% | IC50 [3]: 3.7 µM; IC50 [4]: 5 µM; IC50 [5]: 3.3 µM
6 | CN1CCN(CCO/N=C2/C(=C3/C(=O)Nc4cc(Br)ccc43)Nc3ccccc32)CC1 | 82.1% | 91.1% | –
7 | O=Nc1c(-c2c(O)[nH]c3ccccc23)[nH]c2ccccc12 [INDIRUBIN-3-MONOXIME] | 78.4% | 92.2% | IC50 [3]: 15 µM; IC50 [4]: 11.1 µM; IC50 [5]: 8.2 µM; IC50 [9]: 0.022 µM
8 | O=C1Nc2cc(Br)ccc2/C1=C1/Nc2ccccc2/C1=N\OCCN1CCNCC1 | 76.2% | 64.7% | –
9 | O=C1Nc2cc(Br)ccc2/C1=C1/Nc2ccccc2/C1=N\OCCN1CCOCC1 | 60.3% | 62.7% | –
10 | CC(c1cc2ccccc2s1)N(O)C(N)=O (configuration not stated) | – | 37.9% | –
11 | O=C1Nc2cc(Br)ccc2/C1=C1/Nc2ccccc2/C1=N\OCCN1CCN(CCO)CC1 | 89.3% | 119% | –
12 | O=C1Nc2c(cccc2C(F)(F)F)/C1=C1/Nc2ccccc2/C1=N\O | 68% | 92.6% | –
13 | O=C1Nc2c(Br)cccc2/C1=C1/Nc2cc(C(=O)O)ccc2C1=O | 80% | 105% | –
14 | O=C1Nc2c(Br)cccc2/C1=C1/Nc2ccc(/C=N/O)cc2C1=O | 80% | 95.1% | –
15 | O=C1Nc2cc(Br)ccc2/C1=C1/Nc2ccccc2/C1=N\OCCN1CCCC1 | 75.1% | 127% | –

Further lines, with some results ahead:

Row | residual activity [1] | residual activity [2] | Compound | also measured
16 | 79.2% | 112% | CC(=O)O/N=C1/C(=C2/C(=O)Nc3c(Br)cccc32)Nc2ccccc21 | –
17 | 71.5% | 87% | CN(CCO/N=C1/C(=C2/C(=O)Nc3cc(Br)ccc32)Nc2ccccc21)CC(O)CO (configuration not stated) | –
18 | 68.9% | 43% | O=C1Nc2c(Br)cccc2/C1=C1/Nc2ccccc2/C1=N\O | EC50 (SH-SY5Y): 8 µM; IC50 [3]: 5.8 µM; IC50 [4]: 1.7 µM; IC50 [5]: 3.6 µM
19 | 88.3% | 81.5% | O=C1Nc2cc(Br)ccc2/C1=C1/Nc2ccccc2/C1=N\OCCO | –
20 | 85.4% | 110% | O=C1Nc2c(Br)cccc2/C1=C1/Nc2ccccc2C1=O | –
21 | 97.7% | 122% | CN1C(=O)/C(=C2\Nc3ccccc3\C2=N/O)c2cccc(Br)c21 | Activity [8]: inactive
22 | 65.8% | 67.4% | O=C1Nc2c(Cl)cccc2/C1=C1/Nc2ccccc2/C1=N\O | IC50 [3]: 4.9 µM; IC50 [4]: 4.9 µM; IC50 [5]: 3.1 µM
23 | 43.9% | 111% | O=Nc1c(-c2c(O)[nH]c3ccccc23)[nH]c2cc(Br)ccc12 | –
24 | 58% | 77.7% | O=C1Nc2cc(Br)ccc2/C1=C1/Nc2ccccc2/C1=N\OCC(O)CO (configuration not stated) | –
25 | 62.3% | 51.1% | O=C1Nc2ccc(Br)cc2/C1=C1/Nc2ccccc2/C1=N\O [INDIRUBIN 2] | IC50 [3]: 5.6 µM; IC50 [4]: 2.6 µM; IC50 [5]: 3.3 µM
26 | 82.9% | 120% | CO/N=C1/C(=C2/C(=O)Nc3c(Br)cccc32)Nc2ccccc21 | –
